# Published values gathered from unrelated publications.
# Lines come from different studies, so protocols differ.
Structure (SMILES),tested on,assay,test system,conditions,endpoint,result
N.N.[Cl][Pt][Cl],SU-DHL-2,"cell growth or viability, ATP luminescence",,72 h,IC50,0.56 µM
C#CCCCCCC(=O)NCc1c(O)c(=O)cc(C)n1C,Pseudomonas aeruginosa,microbial growth,PAO1,,IC50,> 100 µM
Cc1c(Cl)c(=O)oc2cc(OCCCC[Se]C#N)ccc12,MIA PaCa-2,"cell growth or viability, SRB",,,GI50,13 µM
NNC(=O)c1ccncc1,Mycobacteroides abscessus,"microbial growth, broth dilution",,,MIC90,> 500 µg/mL
O=[N+]([O-])c1ccc(NCCCCN=C=S)c2nonc12,T47D,"cell growth or viability, MTT",,24 h,IC50,2.8 µM
C[C@@H]1C[C@@H]([C@H](O)CC2CC(=O)NC(=O)C2)C(=O)[C@@H](C)C1,Pseudomonas aeruginosa,"microbial growth, broth dilution",ATCC27 ATCC27853,,MIC,16 µg/mL
NCC[C@H](O)C(=O)N[C@@H]1C[C@H](N)[C@@H](O[C@H]2O[C@H](CN)[C@@H](O)[C@H](O)[C@H]2O)[C@H](O)[C@H]1O[C@H]1O[C@H](CO)[C@@H](O)[C@H](N)[C@H]1O,Mycobacteroides abscessus,"microbial growth, broth dilution",,,MIC90,3.4 µg/mL
N#C[Se]CCCCOc1ccc2c(-c3ccccc3)cc(=O)oc2c1,T47D,"cell growth or viability, SRB",,,GI50,26 µM
C#CCCCCC(=O)NCc1cc(=O)c(O)c(CNC(=O)CCCCCC)n1C,Pseudomonas aeruginosa,microbial growth,PAO1,,IC50,> 100 µM
C[C@@H](N)[C@H](O)CCCCCCCC(=O)CCCCCCCCCCCCCC[C@@H](O[C@@H]1O[C@H](CO)[C@H](O)[C@H](O)[C@H]1O)[C@@H](C)N,Pseudomonas aeruginosa,"microbial growth, resazurin",ATCC27853,50 µM,inhibition,99%
Cc1cc(=O)oc2cc(OCCCC[Se]C#N)ccc12,T47D,"cell growth or viability, SRB",,,GI50,2.2 µM
C#CCCC1(CCC(=O)NCc2cc(=O)c(O)c(CNC(=O)CCCCCC)n2C)N=N1,Pseudomonas aeruginosa,microbial growth,PAO1,,IC50,> 100 µM
O=c1c2ccccc2[se]n1-c1ccccc1,Zika virus,viral replication,,48 h,IC50,7.4 µM
